# CTSL1 counter: counter-screen for PFM18AAP inhibitors: inhibitors of F. hepatica cathepsin L1; recombinant F. hepatica cathepsin L1, Z-Leu-Arg-MCA fluorescence; inhibition, % at 5.96 µM; 0.49% of 300,000 active; AID 1906;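 active = inhibition above the mean of all tested compounds plus 3 SD, set per screening campaign, cut at about 17% in these data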
# TDP2 inh: blocks human TDP2 phosphodiesterase activity; recombinant TDP2, T5PNP hydrolysis, p-nitrophenol absorbance 415 nm; AID 720702; inhibition, % at 12.8 µM; 0.34% of 370,000 active;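 active = inhibition above the mean of all tested compounds plus 3 SD, set per campaign, cut at about 25% in these data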
#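 System – recombinant human TDP2 · Quantity – TDP2 enzyme at 120 nM final · Doses – single concentration, 12.8 µM nominal, with 1% DMSO · Incubation – 2 h at 37 °C · Measured by – epi absorbance of p-nitrophenol freed from T5PNP by hydrolysis · Read-out – % inhibition relative to enzyme-containing and enzyme-free wells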
# PAD4 FP inh: blocks human protein arginine deiminase 4 | Q9UM07 | recombinant PAD4, RCA probe fluorescence polarization | inhibition, % at 6.36 µM | 0.41% of 330,000 active | AID 485272;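 active = percent inhibition above a cutoff equal to the mean of all tested compounds plus 3 SD, cut at about 15% in these data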
# PRMT1 FP inh: PRMT1 (human) inhibition, primary screen; Q99873; recombinant PRMT1, activity-based probe fluorescence polarization; inhibition, % at 2.79 µM; 1.3% of 370,000 active; AID 652257;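 active = inhibition above about 21% made by adding two undisclosed values, limit read from the data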
# Target sequence (Q99873 whole entry, looked up): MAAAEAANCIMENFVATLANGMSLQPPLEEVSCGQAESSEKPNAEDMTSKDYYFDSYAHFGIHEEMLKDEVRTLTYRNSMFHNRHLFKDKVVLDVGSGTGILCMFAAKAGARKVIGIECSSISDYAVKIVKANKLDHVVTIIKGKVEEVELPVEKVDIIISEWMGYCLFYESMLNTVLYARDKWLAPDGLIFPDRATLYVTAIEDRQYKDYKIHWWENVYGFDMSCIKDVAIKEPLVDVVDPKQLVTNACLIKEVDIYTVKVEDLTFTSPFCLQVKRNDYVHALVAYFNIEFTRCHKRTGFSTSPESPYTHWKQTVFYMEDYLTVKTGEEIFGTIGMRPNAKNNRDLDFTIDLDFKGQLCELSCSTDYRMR
# GSTO1 counter: GSTO1 inhibition, counter-screen for RBBP9 inhibitors | recombinant GSTO1, activity-based probe fluorescence polarization | inhibition, % at 5.96 µM | 1.1% of 300,000 active;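 active = inhibition above the campaign mean inhibition plus 3 SD, cut at about 35% in these data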
# PAD4 confirm: PAD4 (human) inhibition, confirmed; AID 488796; recombinant PAD4, RCA probe fluorescence polarization; 28% of 1,200 active; inhibition, % at 6.36 µM; shares compounds with PAD4 FP inh;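 active = mean inhibition across replicates above the hit cutoff set by the earlier primary screen, cut at about 15% in these data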;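 also: inhibitors block active-site labeling by the probe so polarization falls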
# PRMT1 inh conf: PRMT1 (human) inhibition, FP confirmation; shares compounds with PRMT1 FP inh; 42% of 3,300 active; recombinant His-PRMT1, activity-based probe fluorescence polarization; inhibition, % at 2.79 µM;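 active = mean inhibition across replicates above the hit cutoff derived for the earlier primary screen, cut at about 22% in these data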
# A number is an active result; 0 = inactive; - = no result given. Hits are enriched below; roughly 2.5% of the tested compounds scored in any of these assays.
SMILES,CTSL1 counter,TDP2 inh,PAD4 FP inh,PRMT1 FP inh,GSTO1 counter,PAD4 confirm,others
O=C(OCc1cn(Cc2cccc(F)c2)nn1)N1CCOCC1,-,0,-,0,-,-,
CCN(Cc1ccc2c(c1)OCCO2)C(=O)CSc1nc(C)nc2sc(C)c(C)c12,-,0,79,0,-,0,
COC(=O)CCCC1=CC2=CC(=O)C(C)(OC(=O)c3ccco3)C(=O)C2=CO1 (centres undefined),0,-,0,-,0,-,
CCN1/C(=C/C=C/c2sc3ccccc3[n+]2CC)Sc2ccccc21,0,-,0,-,0,-,
Cc1ccc2c(c1)N(C(=O)c1ccco1)C(C)(C)c1ssc(=S)c1-2,0,0,16,0,0,24,
Cc1cc(C=O)c(C)n1-c1cccc(C(=O)O)c1,0,0,0,0,0,-,
O=S1(=O)c2ccc(N3CCSCC3)cc2Oc2ccccc2CN1Cc1cn(Cc2ccc(C(F)(F)F)cc2)nn1,-,0,-,0,-,-,
COc1ccc(CCNC(=O)COc2nsnc2N2CCOCC2)cc1OC,0,0,44,0,0,0,
NNC(=O)c1snnc1-c1ccccc1,0,0,40,0,0,0,
CCOCCCNC(=S)N(CCO)Cc1cc2cc3c(cc2[nH]c1=O)OCCO3,0,0,23,0,0,0,
COc1ccccc1C(=O)Nc1nc(-c2ccc(S(=O)(=O)N3CCOCC3)cc2)cs1,0,0,40,0,0,41,
Cc1cc(C(=O)CSc2nc(N)cc(N)n2)c(C)n1C1CC1,0,0,16,0,0,0,
Cc1ccc(NC(=S)C2=C(O)c3ccccc3N(C)S2(=O)=O)cc1,0,0,0,0,0,-,
COC(=O)[C@]12C[C@H](CC(=O)N3CCCCC3)C(=O)N(CCC3=CCCCC3)C1=C[C@H](C(C)C)O[C@@H]2C1CC1,-,0,-,0,-,-,
CCOC(=O)c1c(C)sc2c1N(C(=O)CCl)c1cc(Cl)ccc1S2,0,0,19,0,0,43,
CCN(C[C@H]1[C@@H](c2ccc(C3=CCCC3)cc2)[C@H](CO)N1Cc1ccccn1)S(=O)(=O)c1ccccc1[N+](=O)[O-],-,0,-,0,-,-,
CC(=O)N(CN1C(=O)c2ccccc2C1=O)c1cccc(C)c1,0,0,0,0,0,-,
COc1ccc(-c2c/c(=N\c3nc(-c4ccccc4)c(C)s3)c3ccccc3o2)cc1O,0,0,33,0,0,17,
CCc1nc2ccc(C(=O)NCCc3ccco3)cc2nc1CC,0,-,0,-,0,-,
Fc1ccc(-n2ncc3c(SCc4cccnc4)ncnc32)cc1,0,0,18,0,0,0,
N#Cc1cccc(-n2cc(COC(=O)NCCc3ccccc3)nn2)c1,-,0,-,0,-,-,
CCCC(=O)N(c1ccc2oc(=O)sc2c1)S(=O)(=O)c1cccs1,0,0,16,85,0,18,PRMT1 inh conf=37
N#C/C(=C\c1ccc(N2CCOCC2)c([N+](=O)[O-])c1)c1nc2ccccc2[nH]1,0,0,0,0,0,-,
C#CCN1CC(N(C)CCOC(=O)CC2C=CCC2)CS1(=O)=O (centres undefined),-,0,-,0,-,-,
COc1ccc(CNS(=O)(=O)/C=C/c2ccc(OC)cc2CNC(=O)OC(C)(C)C)cc1,-,0,-,0,-,-,
C=CCN(C#N)c1nc(OC)nc(N2CCCC2)n1,0,0,0,0,0,-,
CCn1nnnc1SCC(=O)N(C)C1CCS(=O)(=O)C1 (centres undefined),-,0,16,0,-,0,
CC(=O)N(c1ccc2oc(=O)sc2c1)S(=O)(=O)c1ccccc1,0,0,18,91,0,0,PRMT1 inh conf=65
O=S(=O)(NC1=NCCCCC1)c1ccc2sc(NS(=O)(=O)c3ccc4ccccc4c3)nc2c1,0,0,30,44,0,22,PRMT1 inh conf=27
CCn1c2ccccc2c2cc(C=NNC(=O)CSc3nc4ccccc4c(=O)n3-c3ccccc3)ccc21,-,0,-,0,-,-,
